{"source": "ChEMBL document CHEMBL4024793", "about": "“Development of Stem-Cell-Mobilizing Agents Targeting CXCR4 Receptor for Peripheral Blood Stem Cell Transplantation and Beyond” (J Med Chem, 2018)", "key": {"[1]": {"target": "C-C chemokine receptor type 7 (Homo sapiens) (UniProt P32248)", "sequence (P32248 whole entry)": "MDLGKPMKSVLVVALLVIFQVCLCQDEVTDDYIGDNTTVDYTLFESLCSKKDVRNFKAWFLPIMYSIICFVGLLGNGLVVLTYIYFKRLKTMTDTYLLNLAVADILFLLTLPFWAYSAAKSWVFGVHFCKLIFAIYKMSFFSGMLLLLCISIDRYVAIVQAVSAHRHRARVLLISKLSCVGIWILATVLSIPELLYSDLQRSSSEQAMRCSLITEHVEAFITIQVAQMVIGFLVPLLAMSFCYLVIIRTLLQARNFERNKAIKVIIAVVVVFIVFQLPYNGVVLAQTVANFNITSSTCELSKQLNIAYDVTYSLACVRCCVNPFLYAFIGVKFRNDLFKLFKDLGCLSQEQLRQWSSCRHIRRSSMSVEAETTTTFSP", "experiment": "Antagonist activity at human CCR7 expressed in CHOK1 cells assessed as inhibition of CCL19-induced cAMP accumulation at 10 uM preincubated for 30 mins followed agonist addition measured after 30 to 60 mins", "type": "functional, cell-based", "summary_of_the_method": "(§1)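 GPCR cAMP assay with a single test concentration of 10 μM; result expressed as percentage inhibition for each chemokine receptor.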"}, "Rattus norvegicus [2]": {"tested_on": "Rattus norvegicus", "experiment": "Renal toxicity in Sprague-Dawley rat assessed as effect on kidney weight at 50 mg/kg/day, sc administered for 14 days relative to control", "type": "organism-based", "conditions": "in vivo, 336 h", "summary_of_the_method": "(§2)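 Non-GLP 14-day repeated-dose study in SD rats given 50 mg/kg/day SC. Major organs (liver, kidney, lung, heart) compared with vehicle for size, weight and colour. Blood analysed for hematological and biochemical parameters.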"}, "[3]": {"experiment": "AUC (0 to 4 hrs) in C57BL/6 mouse at 6 mg/kg, sc measured up to 4 hrs post dose by LC-MS/MS analysis", "type": "ADME, organism-based", "design": "dose 6 mg/kg, time < 4 hr, route subcutaneous", "conditions": "in vivo", "summary_of_the_method": "(§3)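 Male C57BL/6 mice (23.4–25.4 g), quarantined one week, non-fasted, n = 3; single SC dose of 6 mg/kg in 100% saline. Blood taken by cardiac puncture at 0, 0.03, 0.08, 0.25, 1, 1.5, 2 and 4 h and stored at -80 °C. Plasma analysed by LC–MS/MS; parameters from non-compartmental analysis; mean ± SD.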"}, "Cytochrome P450 2C9": {"target": "Cytochrome P450 2C9 (Homo sapiens, UniProt P11712)", "sequence (P11712 whole entry)": "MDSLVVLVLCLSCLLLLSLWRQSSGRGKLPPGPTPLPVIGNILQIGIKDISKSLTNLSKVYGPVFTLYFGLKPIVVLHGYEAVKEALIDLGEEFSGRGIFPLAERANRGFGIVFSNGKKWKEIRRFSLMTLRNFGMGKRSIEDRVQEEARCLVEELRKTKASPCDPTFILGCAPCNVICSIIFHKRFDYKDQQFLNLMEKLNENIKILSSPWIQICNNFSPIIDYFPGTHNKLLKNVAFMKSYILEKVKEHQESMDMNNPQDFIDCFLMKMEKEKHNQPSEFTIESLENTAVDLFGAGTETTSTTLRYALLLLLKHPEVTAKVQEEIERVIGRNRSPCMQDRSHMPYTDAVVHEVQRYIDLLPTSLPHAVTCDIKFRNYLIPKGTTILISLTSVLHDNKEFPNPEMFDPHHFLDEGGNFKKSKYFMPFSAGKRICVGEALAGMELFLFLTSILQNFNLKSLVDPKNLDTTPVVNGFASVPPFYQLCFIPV", "experiment": "Inhibition of human liver microsomal CYP2C9", "type": "ADME"}, "Mus musculus [4]": {"tested_on": "Mus musculus", "experiment": "In vivo antagonist activity at CXCR4 in C57BL/6 mouse assessed as induction of neutrophils molization at 35 mg/kg, sc measured after 2 hrs relative to AMD3100", "type": "functional", "design": "scale not given: the % may be the effect or the level left", "summary_of_the_method": "(§4)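 C57BL/6 mice given a single SC injection at 6 or 35 mg/kg. Blood collected 2 h after dosing and analysed for total white blood cells, neutrophils, lymphocytes and monocytes.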"}, "[5]": {"target": "Muscarinic acetylcholine receptor M2 (Homo sapiens) (UniProt P08172)", "sequence (P08172 whole entry)": "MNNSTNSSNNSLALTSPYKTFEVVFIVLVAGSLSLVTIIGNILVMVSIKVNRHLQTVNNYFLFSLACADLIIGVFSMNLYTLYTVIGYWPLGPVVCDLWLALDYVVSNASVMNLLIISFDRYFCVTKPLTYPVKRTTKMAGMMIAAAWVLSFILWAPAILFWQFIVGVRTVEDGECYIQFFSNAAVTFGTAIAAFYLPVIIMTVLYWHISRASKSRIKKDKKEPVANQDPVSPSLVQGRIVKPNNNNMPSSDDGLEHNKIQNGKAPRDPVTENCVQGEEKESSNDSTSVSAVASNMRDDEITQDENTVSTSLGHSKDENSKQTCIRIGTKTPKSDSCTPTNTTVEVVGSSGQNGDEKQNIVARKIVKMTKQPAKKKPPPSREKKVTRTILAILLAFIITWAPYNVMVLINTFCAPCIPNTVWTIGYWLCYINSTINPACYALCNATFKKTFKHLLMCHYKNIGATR", "experiment": "Displacement of [3H]AF-DX 384 from recombinant human Muscarinic M2 receptor at 10 uM after 60 mins by scintillation counting"}, "Rattus norvegicus [6]": {"tested_on": "Rattus norvegicus", "experiment": "Renal toxicity in Sprague-Dawley rat assessed as effect on kidney histology parameters up to 100 mg/kg/day, sc after 24 hrs by H and E staining based microscopy", "type": "organism-based", "conditions": "in vivo", "summary_of_the_method": "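Acute kidney histology study in SD rats at doses up to 100 mg/kg. Renal tissue compared with controls by photomicrographs.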"}, "[7]": {"target": "C-X-C chemokine receptor type 3 (Homo sapiens) (UniProt P49682)", "experiment": "Antagonist activity at human CXCR3 expressed in CHOK1 cells assessed as inhibition of CXCL11-induced cAMP accumulation at 10 uM preincubated for 30 mins followed agonist addition measured after 30 to 60 mins", "type": "functional, cell-based", "summary_of_the_method": "as §1"}, "Cytochrome P450 1A2": {"target": "Cytochrome P450 1A2 (Homo sapiens, UniProt P05177)", "experiment": "Inhibition of human liver microsomal CYP1A2", "type": "ADME"}, "[8]": {"experiment": "Half life in C57BL/6 mouse at 6 mg/kg, sc measured up to 4 hrs post dose by LC-MS/MS analysis", "type": "ADME, organism-based", "conditions": "in vivo", "summary_of_the_method": "as §3"}, "[9]": {"target": "C-C chemokine receptor type 6 (Homo sapiens) (UniProt P51684)", "sequence (P51684 whole entry)": "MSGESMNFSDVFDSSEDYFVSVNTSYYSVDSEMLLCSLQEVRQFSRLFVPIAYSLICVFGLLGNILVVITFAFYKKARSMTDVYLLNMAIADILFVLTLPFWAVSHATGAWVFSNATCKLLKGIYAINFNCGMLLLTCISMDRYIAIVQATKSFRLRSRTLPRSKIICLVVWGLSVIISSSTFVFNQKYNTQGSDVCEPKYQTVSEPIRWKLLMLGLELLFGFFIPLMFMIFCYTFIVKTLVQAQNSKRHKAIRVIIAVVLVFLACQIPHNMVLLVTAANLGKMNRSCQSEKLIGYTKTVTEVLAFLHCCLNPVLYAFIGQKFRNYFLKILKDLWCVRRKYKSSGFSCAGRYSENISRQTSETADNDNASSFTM", "experiment": "Antagonist activity at human CCR6 expressed in CHOK1 cells assessed as inhibition of CCL20-induced cAMP accumulation at 10 uM preincubated for 30 mins followed agonist addition measured after 30 to 60 mins", "type": "functional, cell-based", "summary_of_the_method": "as §1"}, "[10]": {"target": "C-C chemokine receptor type 5 (Homo sapiens) (UniProt P51681)", "experiment": "Antagonist activity at human CCR5 expressed in CHOK1 cells assessed as inhibition of CCL3-induced cAMP accumulation at 10 uM preincubated for 30 mins followed agonist addition measured after 30 to 60 mins", "type": "functional, cell-based", "summary_of_the_method": "as §1"}, "[11]": {"target": "Voltage-dependent N-type calcium channel subunit alpha-1B (Rattus norvegicus) (UniProt Q02294)", "sequence (Q02294 whole entry, looked up)": "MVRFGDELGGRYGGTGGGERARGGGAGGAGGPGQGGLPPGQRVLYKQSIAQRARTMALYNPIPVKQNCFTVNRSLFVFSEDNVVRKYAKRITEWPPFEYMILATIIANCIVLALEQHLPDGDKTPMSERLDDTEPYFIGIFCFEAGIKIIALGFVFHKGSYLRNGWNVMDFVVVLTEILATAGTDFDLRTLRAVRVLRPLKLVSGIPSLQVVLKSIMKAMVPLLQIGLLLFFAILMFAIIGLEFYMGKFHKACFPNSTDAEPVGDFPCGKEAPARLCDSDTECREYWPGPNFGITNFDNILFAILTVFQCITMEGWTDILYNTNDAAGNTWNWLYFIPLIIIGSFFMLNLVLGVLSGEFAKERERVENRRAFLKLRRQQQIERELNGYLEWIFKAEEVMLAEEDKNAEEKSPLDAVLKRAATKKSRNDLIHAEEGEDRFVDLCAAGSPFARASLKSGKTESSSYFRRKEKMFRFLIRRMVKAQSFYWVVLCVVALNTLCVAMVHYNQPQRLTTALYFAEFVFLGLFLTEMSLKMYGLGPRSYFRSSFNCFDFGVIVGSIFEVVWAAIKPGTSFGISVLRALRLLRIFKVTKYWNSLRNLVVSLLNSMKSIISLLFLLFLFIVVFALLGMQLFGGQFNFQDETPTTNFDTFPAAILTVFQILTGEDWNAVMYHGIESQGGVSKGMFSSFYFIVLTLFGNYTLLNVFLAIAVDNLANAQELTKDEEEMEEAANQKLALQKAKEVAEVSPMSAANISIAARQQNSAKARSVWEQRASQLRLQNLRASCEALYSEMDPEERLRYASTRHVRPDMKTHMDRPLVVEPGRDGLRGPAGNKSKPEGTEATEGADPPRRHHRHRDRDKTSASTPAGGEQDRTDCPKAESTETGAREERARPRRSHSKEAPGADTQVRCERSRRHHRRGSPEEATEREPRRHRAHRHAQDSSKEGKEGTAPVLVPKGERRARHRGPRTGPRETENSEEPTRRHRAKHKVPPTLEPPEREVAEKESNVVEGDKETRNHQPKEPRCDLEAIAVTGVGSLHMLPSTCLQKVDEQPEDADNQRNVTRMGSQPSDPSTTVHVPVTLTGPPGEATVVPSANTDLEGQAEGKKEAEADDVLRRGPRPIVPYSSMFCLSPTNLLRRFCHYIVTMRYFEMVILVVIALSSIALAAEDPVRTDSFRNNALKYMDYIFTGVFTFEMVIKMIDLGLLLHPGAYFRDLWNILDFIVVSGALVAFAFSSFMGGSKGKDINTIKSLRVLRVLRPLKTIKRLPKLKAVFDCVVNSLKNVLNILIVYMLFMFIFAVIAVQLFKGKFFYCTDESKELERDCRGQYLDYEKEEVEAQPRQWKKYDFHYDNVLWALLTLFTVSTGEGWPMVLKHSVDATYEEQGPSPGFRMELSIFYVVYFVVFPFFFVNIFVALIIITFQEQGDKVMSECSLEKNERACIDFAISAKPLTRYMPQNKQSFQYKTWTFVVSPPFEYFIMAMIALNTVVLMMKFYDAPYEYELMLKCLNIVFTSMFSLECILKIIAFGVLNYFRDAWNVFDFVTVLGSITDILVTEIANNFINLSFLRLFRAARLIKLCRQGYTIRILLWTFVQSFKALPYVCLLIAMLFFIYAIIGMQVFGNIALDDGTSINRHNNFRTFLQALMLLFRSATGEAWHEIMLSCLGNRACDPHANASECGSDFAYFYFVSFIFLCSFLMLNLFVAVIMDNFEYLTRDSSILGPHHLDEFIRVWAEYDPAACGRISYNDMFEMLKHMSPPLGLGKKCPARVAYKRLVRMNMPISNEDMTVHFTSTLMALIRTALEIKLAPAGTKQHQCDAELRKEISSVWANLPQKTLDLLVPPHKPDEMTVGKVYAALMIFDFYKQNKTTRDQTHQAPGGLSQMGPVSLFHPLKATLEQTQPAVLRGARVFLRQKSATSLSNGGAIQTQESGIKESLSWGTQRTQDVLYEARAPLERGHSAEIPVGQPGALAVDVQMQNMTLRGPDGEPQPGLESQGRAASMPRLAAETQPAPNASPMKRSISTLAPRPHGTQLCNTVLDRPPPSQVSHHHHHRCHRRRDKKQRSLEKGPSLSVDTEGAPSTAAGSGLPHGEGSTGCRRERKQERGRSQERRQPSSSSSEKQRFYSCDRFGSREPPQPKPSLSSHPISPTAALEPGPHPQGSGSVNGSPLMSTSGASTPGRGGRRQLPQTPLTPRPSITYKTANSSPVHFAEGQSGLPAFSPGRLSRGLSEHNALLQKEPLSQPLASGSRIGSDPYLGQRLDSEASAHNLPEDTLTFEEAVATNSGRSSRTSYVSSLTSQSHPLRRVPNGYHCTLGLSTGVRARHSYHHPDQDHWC", "experiment": "Displacement of [125I]omega-conotoxin GVIA from rat brain Cav2.2 at 10 uM after 30 mins by scintillation counting"}, "Rattus norvegicus [12]": {"tested_on": "Rattus norvegicus", "experiment": "Hepatotoxicity in Sprague-Dawley rat assessed as effect on liver color at 50 mg/kg/day, sc administered for 14 days relative to control", "type": "toxicity, organism-based", "conditions": "in vivo, 336 h", "summary_of_the_method": "as §2"}, "Rattus norvegicus [13]": {"tested_on": "Rattus norvegicus", "experiment": "Hepatotoxicity in Sprague-Dawley rat assessed as effect on liver size at 50 mg/kg/day, sc administered for 14 days relative to control", "type": "toxicity, organism-based", "conditions": "in vivo, 336 h", "summary_of_the_method": "as §2"}, "[14]": {"target": "C-X-C chemokine receptor type 5 (Homo sapiens) (UniProt P32302)", "sequence (P32302 whole entry)": "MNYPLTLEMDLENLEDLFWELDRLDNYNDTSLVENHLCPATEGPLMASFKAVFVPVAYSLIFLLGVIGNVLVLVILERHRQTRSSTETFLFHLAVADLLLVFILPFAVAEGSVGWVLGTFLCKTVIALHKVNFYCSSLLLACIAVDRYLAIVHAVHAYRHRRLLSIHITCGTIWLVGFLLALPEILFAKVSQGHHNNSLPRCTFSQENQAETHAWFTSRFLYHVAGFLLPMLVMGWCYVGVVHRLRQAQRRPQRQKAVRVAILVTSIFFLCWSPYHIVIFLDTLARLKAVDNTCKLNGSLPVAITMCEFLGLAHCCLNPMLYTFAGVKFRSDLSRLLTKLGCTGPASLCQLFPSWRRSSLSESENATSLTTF", "experiment": "Antagonist activity at human CXCR5 expressed in CHOK1 cells assessed as inhibition of CXCL13-induced cAMP accumulation at 10 uM preincubated for 30 mins followed agonist addition measured after 30 to 60 mins", "type": "functional, cell-based", "summary_of_the_method": "as §1"}, "Rattus norvegicus [15]": {"tested_on": "Rattus norvegicus", "experiment": "Toxicity in Sprague-Dawley rat assessed as effect on lung size at 50 mg/kg/day, sc administered for 14 days relative to control", "type": "organism-based", "conditions": "in vivo, 336 h", "summary_of_the_method": "as §2"}, "Mus musculus [16]": {"tested_on": "Mus musculus", "experiment": "Induction of hematopoietic stem cell mobilization in C57BL/6 mouse assessed as increase in CFU-GM colonies from PBMC at 35 mg/kg, sc administered on day 5 post 100 ug/kg/day G-CSF addition for 4 days measured after 2 hrs post compound dose by colony forming assay relative to AMD3100", "type": "functional", "summary_of_the_method": "(§5)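 Male C57BL/6 mice given G-CSF 100 µg/kg SC daily for 4 days. On day 5, G-CSF was co-injected SC with compound. Heparinized blood taken 2 h later; PBMCs isolated and cultured in methylcellulose medium for 10–14 days. CFU-GM colonies (aggregates of ≥50 cells) counted under an inverted microscope. Mean ± SEM, 8–12 mice per group, t test.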"}, "[17]": {"target": "C-X-C chemokine receptor type 4 (Homo sapiens, UniProt P61073)", "experiment": "Antagonist activity at human CXCR4 expressed in CHOK1 cells assessed as inhibition of SDF1a-induced cAMP accumulation at 10 uM preincubated for 30 mins followed agonist addition measured after 30 to 60 mins", "type": "functional, cell-based", "summary_of_the_method": "as §1"}, "Mus musculus [18]": {"tested_on": "Mus musculus", "experiment": "Induction of hematopoietic stem cell mobilization in C57BL/6 mouse assessed as increase in CFU-GM colonies from PBMC at 6 mg/kg, sc administered on day 5 post 100 ug/kg/day G-CSF addition for 4 days measured after 2 hrs post compound dose by colony forming assay relative to G-CSF alone", "type": "functional", "summary_of_the_method": "as §5"}, "Mus musculus [19]": {"tested_on": "Mus musculus", "experiment": "Induction hematopoietic stem cell mobilization in C57BL/6 mouse assessed as increase in CXCR4+ cells in blood at 35 mg/kg, sc measured after 2 hrs by APC-conjugated anti-CXCR4-staining based flow cytometry relative to vehicle control", "type": "functional", "summary_of_the_method": "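Male C57BL/6 mice, 8–10 weeks old, received SC doses escalating through 1, 6, 20, 35 and 50 mg/kg. Blood was drawn 2 h after dosing and labelled with APC-conjugated anti-CXCR4 (clone 2B11). CXCR4⁺ cells were counted by flow cytometry, at least 60,000 events per point. Mean ± SEM, n = 3 per group, t test against vehicle.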"}, "[20]": {"target": "C-C chemokine receptor type 10 (Homo sapiens) (UniProt P46092)", "sequence (P46092 whole entry)": "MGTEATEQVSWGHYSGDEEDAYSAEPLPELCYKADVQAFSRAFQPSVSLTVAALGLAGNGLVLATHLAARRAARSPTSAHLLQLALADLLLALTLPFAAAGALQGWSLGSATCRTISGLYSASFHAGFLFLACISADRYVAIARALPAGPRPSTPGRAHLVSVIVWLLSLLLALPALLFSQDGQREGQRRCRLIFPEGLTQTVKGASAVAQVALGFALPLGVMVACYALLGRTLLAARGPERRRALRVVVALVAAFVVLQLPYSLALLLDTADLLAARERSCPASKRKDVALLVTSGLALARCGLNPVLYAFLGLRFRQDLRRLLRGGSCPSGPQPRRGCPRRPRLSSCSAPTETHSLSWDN", "experiment": "Antagonist activity at human CCR10 expressed in CHOK1 cells assessed as inhibition of CCL27-induced cAMP accumulation at 10 uM preincubated for 30 mins followed agonist addition measured after 30 to 60 mins", "type": "functional, cell-based", "summary_of_the_method": "as §1"}, "Rattus norvegicus [21]": {"tested_on": "Rattus norvegicus", "experiment": "Toxicity in Sprague-Dawley rat assessed as effect on biochemistry parameters at 50 mg/kg/day, sc administered for 14 days relative to control", "type": "organism-based", "conditions": "in vivo, 336 h", "summary_of_the_method": "as §2"}, "Mus musculus [22]": {"tested_on": "Mus musculus", "experiment": "In vivo induction of WBC mobilization in C57BL/6 mouse at 35 mg/kg, sc measured after 2 hrs", "type": "functional, organism-based", "summary_of_the_method": "as §4"}}, "note": "Calls of active or inactive are those of the source. The rule behind the calls is not given here.", "data": [{"smiles": "Cc1cc(NC2CCN(C(=O)CCNCC(=O)O)CC2)nc(NCc2cn(CCCNCCCNC3CCCCC3)nn2)n1", "values": [{"measurement": "Efficacy", "setting": "[1]", "result": -4.2, "unit": "%"}, {"measurement": "Activity", "setting": "Rattus norvegicus [2]", "result": "Non-Toxic"}, {"measurement": "AUC(0-t) at 4 h", "setting": "[3]", "result": 13500, "unit": "ng·h/mL"}, {"measurement": "IC50", "setting": "Cytochrome P450 2C9", "result": "> 100", "unit": "µM"}, {"measurement": "Activity", "setting": "Mus musculus [4]", "result": "30 - 50%"}, {"measurement": "inhibition", "setting": "[5]", "result": 70, "unit": "%"}, {"measurement": "Activity", "setting": "Rattus norvegicus [6]", "result": "Non-Toxic"}, {"measurement": "Efficacy", "setting": "[7]", "result": -7.6, "unit": "%"}, {"measurement": "IC50", "setting": "Cytochrome P450 1A2", "result": "> 100", "unit": "µM"}, {"measurement": "half-life", "setting": "[8]", "result": 30, "unit": "min"}, {"measurement": "Efficacy", "setting": "[9]", "result": -2.2, "unit": "%"}, {"measurement": "Efficacy", "setting": "[10]", "result": 0.5, "unit": "%"}, {"measurement": "inhibition", "setting": "[11]", "result": 73, "unit": "%"}, {"measurement": "Activity", "setting": "Rattus norvegicus [12]", "result": "Non-Toxic"}, {"measurement": "Activity", "setting": "Rattus norvegicus [13]", "result": "Non-Toxic"}, {"measurement": "Efficacy", "setting": "[14]", "result": -11, "unit": "%"}, {"measurement": "Activity", "setting": "Rattus norvegicus [15]", "result": "Non-Toxic"}, {"measurement": "fold change (FC)", "setting": "Mus musculus [16]", "result": 1.6}, {"measurement": "Efficacy", "setting": "[17]", "result": 73.4, "unit": "%"}, {"measurement": "fold change (FC)", "setting": "Mus musculus [18]", "result": 5.3}, {"measurement": "fold change (FC)", "setting": "Mus musculus [19]", "result": 3}, {"measurement": "Efficacy", "setting": "[20]", "result": 0.5, "unit": "%"}, {"measurement": "Activity", "setting": "Rattus norvegicus [21]", "result": "Non-Toxic"}, {"measurement": "Activity", "setting": "Mus musculus [22]", "result": "Active"}]}]}
